Measurements published in the RNAGym collection of RNA variant scans (doi:10.1126/science.aae0568).
Fewer inactive variants are shown than the library holds.

B1: tRNA (parent)
chain: GUUCCGUUGGCGUAAUGGUAACGCGUCUCCCUCCUAAGGAGAAGACUGCGGGUUCGAGUCCCGUACGGAACG

Variants of: B1
Assay: yeast fitness relative to wild type (ratio to wild type); higher = fitter; tRNA-Arg(CCU), competitive growth, 37 C, YPD
Summary of the method: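 Genotype frequency changes were the basis for Darwinian fitness relative to wild type. The frequencies came from 100-nucleotide paired-end sequencing of gene amplicons from the start population and each end population of pooled yeast strains with tRNA-Arg(CCU) gene variants at the native locus. Competition ran in YPD at 37°C for 24 hours in six replicates, genotypes needed ≥ 100 starting reads, and estimates < 0.5 were set to 0.5.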

| Variant | yeast fitness |
| --- | --- |
| C5U C11U C34A | 0.558 |
| C5U C11G C29G C46U | ≤ 0.5 |
| C5U C30G A69C A70G | ≤ 0.5 |
| C5U C34A G67A | ≤ 0.5 |
| C5U A65C G68A | 0.681 |
| C5U G25C A42U | 0.639 |
| C5U G10C | 0.629 |
| C5U G10A | 0.702 |
| C5U C11U C49U | 0.721 |
| C5U G18A U28A G56A C61G | 0.626 |
| C5U C11G A15U U32A U35G | 0.562 |
| C5U C11G G51A | ≤ 0.5 |
| C5U U8C G41C | 0.542 |
| C5U G51A G56A A65C | ≤ 0.5 |
| C5U C24A | 0.597 |
| C5U C22U G48C C66U | ≤ 0.5 |
| C5U G9A C22U | 0.593 |
| C5U G12A A69C | 0.724 |
| C5U C31A A40G C61U A65U | ≤ 0.5 |
| C5U G10A C66U | 0.574 |
| C5U U7C A45C | 0.74 |
| C5U C24U U32A C55G A69U | ≤ 0.5 |
| C5U C11A C24G C27G A36U G38C C60A C66A | ≤ 0.5 |
| C5U G6A A15U A21G U54G | ≤ 0.5 |

| Variant | yeast fitness |
| --- | --- |
| C5U C29A A42G C61G | ≤ 0.5 |
| C5U C11U U28G A40C | 1.13 |
| C5U G50A C66U | 0.637 |
| C5U G50A C66A | ≤ 0.5 |
| C5U C11G C22G C46G | ≤ 0.5 |
| C5U C34A C55G A69U | ≤ 0.5 |
| C5U C11A U13C C24G C30G C46U | 0.629 |
| C5U U8A C61U | 0.548 |
| C5U G6A C11A U19A A69U | ≤ 0.5 |
| C5U G10C C27G U28C G39C C46G A65G | ≤ 0.5 |
| C5U G38C G39C A40G G44A C46G G52A | ≤ 0.5 |
| C5U C55U | 0.864 |
| C5U C11A C31U C34U | ≤ 0.5 |
| C5U G12A A45C | 0.782 |
| C5U G10C C30A A36U A42C | ≤ 0.5 |
| C5U U8C U26A | 0.727 |
| C5U C31G A40G A45G C46G G48A C62U G63A | ≤ 0.5 |
| C5U G25A U26A G56C A65C | ≤ 0.5 |
| C5U C11U C62U G68A | ≤ 0.5 |
| C5U U7A G10A G48C | ≤ 0.5 |
| C5U G41A | 0.906 |
| C5U C11G C33G | ≤ 0.5 |
| C5U G39A A45C | 0.76 |
| C5U C30A A42U A69C | ≤ 0.5 |

| Variant | yeast fitness |
| --- | --- |
| C5U U7A A14G | 0.538 |
| C5U U8A G68A | 0.544 |
| C5U G56A A65U | 0.854 |
| C5U U13A | 0.842 |
| C5U G38C G41C C60G | ≤ 0.5 |
| C5U G9C C11G C24A U26G C31G A45U C61U | ≤ 0.5 |
| C5U C24A C55A A65G | ≤ 0.5 |
| C5U C22U C34U G41A A45G | ≤ 0.5 |
| C5U G50A G63A | 0.608 |
| C5U C22U G41C C49G U59G G63A C66U | ≤ 0.5 |
| C5U C22G C27U | 0.612 |
| C5U C22G C24A A57C | ≤ 0.5 |
| C5U G39U | 0.823 |
| C5U G39A | 0.938 |
| C5U C33U U54C G58A | 0.703 |
| C5U C29U C34G | ≤ 0.5 |
| C5U G18C U26C C30U C31G A70C | ≤ 0.5 |
| C5U G9C G23A G50A A65U | ≤ 0.5 |
| C5U U7C U26C U28C C29G C34A | 0.659 |
| C5U C22A C33G C55U | ≤ 0.5 |
| C5U C34A U53A | 0.562 |
| C5U G44C A45U | 0.657 |
| C5U G44A | 1.08 |
| C5U G10A A21G G39A G48C | 0.598 |

| Variant | yeast fitness |
| --- | --- |
| C5U C34A G38C | ≤ 0.5 |
| C5U A69C | 0.865 |
| C5U G9C G52C U54C A69C | ≤ 0.5 |
| C5U C31G C33G C34U C49U G68A | 0.543 |
| C5U C31G A57U | ≤ 0.5 |
| C5U C31U A37C A43U G50C A57G | ≤ 0.5 |
| C5U G58A C61U A70G | 0.797 |
| C5U C55G A69U | ≤ 0.5 |
| C5U C33U | 0.71 |
| C5U G6A A40C C46A | 0.578 |
| C5U C27A A42U C49G C60A | 0.817 |
| C5U C33U A36C U54C | ≤ 0.5 |
| C5U C30U A37C U54A | ≤ 0.5 |
| C5U G48A C55U A65C | 0.556 |
| C5U C22G C24G C31U C55A | ≤ 0.5 |
| C5U G6C C11A C31G A36C | ≤ 0.5 |
| C5U C24U G41C | ≤ 0.5 |
| C5U G18A G25C A69C | ≤ 0.5 |
| C5U G18A | 0.76 |
| C5U C22U C31U C49A U59C A69U | ≤ 0.5 |
| C5U C27G U28A C30G C31U G67A | ≤ 0.5 |
| C5U C11G C34U A42C C61A A70U | ≤ 0.5 |
| C5U G52C C66U | 0.57 |
| C5U C27G C34G | ≤ 0.5 |

| Variant | yeast fitness |
| --- | --- |
| C5U G25A C49A A69U | ≤ 0.5 |
| C5U G9A C22A C55G | ≤ 0.5 |
| C5U G12C A69U | 0.62 |
| C5U U8A A65U | ≤ 0.5 |
| C5U G25A U32G | ≤ 0.5 |
| C5U C29G C31G A36U A37C A57C G68C | ≤ 0.5 |
| C5U C11U A15C C29A C30A A36U G38C C61U C66A | ≤ 0.5 |
| C5U C29A U32C C60A | 0.596 |
| C5U C22G U26G A42C | ≤ 0.5 |
| C5U C24G U53A G63A | ≤ 0.5 |
| C5U U13A C24U A45C | 0.671 |
| C5U C11G U13C A15U U32A U35G C55A C61G | ≤ 0.5 |
| C5U G17A C60A | ≤ 0.5 |
| C5U C49G A69U | 0.629 |
| C5U C24A U47A | 0.656 |
| C5U U8A A21G C49U G63C | ≤ 0.5 |
| C5U G18A A40U U47C G68A | 0.617 |
| C5U C11A U26A C29U C30A C31U C60U C61U | ≤ 0.5 |
| C5U C27G C31G G50C G58C | 0.743 |
| C5U C24U A36G C46A U47C C55A | ≤ 0.5 |
| C5U C31U G41C A43C C60G | ≤ 0.5 |
| C5U G50C G67A | ≤ 0.5 |
| C5U G12C U32A U35A U54C | ≤ 0.5 |
| C5U G10A G12A U53A | ≤ 0.5 |

| Variant | yeast fitness |
| --- | --- |
| C5U C62U | 1.03 |
| C5U U8G U28C A36G | ≤ 0.5 |
| C5U C31A G56A | 0.562 |
| C5U C29U G38C | ≤ 0.5 |
| C5U U8C C27U G48A C62A C66U | ≤ 0.5 |
| C5U C22U A37C C55A | 0.538 |
| C5U G25C C29A | ≤ 0.5 |
| C5U G17U C29G C31G A36U A37C A69C | ≤ 0.5 |
| C5U C34G A37U C49G G56A | ≤ 0.5 |
| C5U A57U G63A | ≤ 0.5 |
| C5U C46U C60G | ≤ 0.5 |
| C5U G17C C27U A65G | ≤ 0.5 |
| C5U C31G G41A G52C C60U C62G C66G | ≤ 0.5 |
| C5U C49U C66A G67A | ≤ 0.5 |
| C5U U8A G18C G23A | ≤ 0.5 |
| C5U C22G U47C | 0.687 |
| C5U C11U G67C | 0.659 |
| C5U C11U C29U C30G A70C | ≤ 0.5 |
| C5U C27G C60A | ≤ 0.5 |
| C5U G48A A69C | 0.758 |
| C5U G17A A40U A42C C49A C66A | 0.593 |
| C5U G9A C49A | 0.513 |
| C5U C27U | 1.09 |
| C5U C49A C66U | 0.551 |

| Variant | yeast fitness |
| --- | --- |
| C5U U7C C24G C27A | ≤ 0.5 |
| C5U C34U A40C | ≤ 0.5 |
| C5U A70U | 0.98 |
| C5U A70G | 1.01 |
| C5U C34G | 0.788 |
| C5U C34U | 0.746 |
| C5U G25A A70U | 1.05 |
| C5U U8A G38C A42C G63A | 0.534 |
| C5U C31G U59C | 0.913 |
| C5U C33U C62A | 0.579 |
| C5U G51C C55A C62U A65U A69U | ≤ 0.5 |
| C5U C11U G25A A37G C60G | ≤ 0.5 |
| C5U G18A G44C | 0.638 |
| C5U C22U C30G A57U C66U A70U | ≤ 0.5 |
| C5U C30U A42C C60G | ≤ 0.5 |
| C5U G9C A36G C60G A70G | ≤ 0.5 |
| C5U C27G U35G G44A | ≤ 0.5 |
| C5U C27U G41A | 0.573 |
| C5U C30A C33G A42C C60A C66A A69C | ≤ 0.5 |
| C5U C22U U35A A37U G67A | ≤ 0.5 |
| C5U C29U A43G | 0.632 |
| C5U C30G A57C | 0.715 |
| C5U A65U G67A | 0.921 |
